Source: ChEMBL document CHEMBL1949512, “RO4383596, an orally active KDR, FGFR, and PDGFR inhibitor: synthesis and biological evaluation” (Bioorg Med Chem, 2005)

Experiments:
[1] = target: Fibroblast growth factor receptor (Homo sapiens, UniProt P22607+P11362+P22455+P21802); experiment: Inhibition of human recombinant GST-tagged intracellular domain of FGFR using biotin-EEEEYFELV as substrate by HTRF assay
[2] = target: Epidermal growth factor receptor (Homo sapiens, UniProt P00533); experiment: Inhibition of human recombinant His-tagged intracellular domain of EGFR using biotin-EEEEYFELV as substrate by HTRF assay
Chain of Epidermal growth factor receptor (P00533 whole entry, the tested form may be a part): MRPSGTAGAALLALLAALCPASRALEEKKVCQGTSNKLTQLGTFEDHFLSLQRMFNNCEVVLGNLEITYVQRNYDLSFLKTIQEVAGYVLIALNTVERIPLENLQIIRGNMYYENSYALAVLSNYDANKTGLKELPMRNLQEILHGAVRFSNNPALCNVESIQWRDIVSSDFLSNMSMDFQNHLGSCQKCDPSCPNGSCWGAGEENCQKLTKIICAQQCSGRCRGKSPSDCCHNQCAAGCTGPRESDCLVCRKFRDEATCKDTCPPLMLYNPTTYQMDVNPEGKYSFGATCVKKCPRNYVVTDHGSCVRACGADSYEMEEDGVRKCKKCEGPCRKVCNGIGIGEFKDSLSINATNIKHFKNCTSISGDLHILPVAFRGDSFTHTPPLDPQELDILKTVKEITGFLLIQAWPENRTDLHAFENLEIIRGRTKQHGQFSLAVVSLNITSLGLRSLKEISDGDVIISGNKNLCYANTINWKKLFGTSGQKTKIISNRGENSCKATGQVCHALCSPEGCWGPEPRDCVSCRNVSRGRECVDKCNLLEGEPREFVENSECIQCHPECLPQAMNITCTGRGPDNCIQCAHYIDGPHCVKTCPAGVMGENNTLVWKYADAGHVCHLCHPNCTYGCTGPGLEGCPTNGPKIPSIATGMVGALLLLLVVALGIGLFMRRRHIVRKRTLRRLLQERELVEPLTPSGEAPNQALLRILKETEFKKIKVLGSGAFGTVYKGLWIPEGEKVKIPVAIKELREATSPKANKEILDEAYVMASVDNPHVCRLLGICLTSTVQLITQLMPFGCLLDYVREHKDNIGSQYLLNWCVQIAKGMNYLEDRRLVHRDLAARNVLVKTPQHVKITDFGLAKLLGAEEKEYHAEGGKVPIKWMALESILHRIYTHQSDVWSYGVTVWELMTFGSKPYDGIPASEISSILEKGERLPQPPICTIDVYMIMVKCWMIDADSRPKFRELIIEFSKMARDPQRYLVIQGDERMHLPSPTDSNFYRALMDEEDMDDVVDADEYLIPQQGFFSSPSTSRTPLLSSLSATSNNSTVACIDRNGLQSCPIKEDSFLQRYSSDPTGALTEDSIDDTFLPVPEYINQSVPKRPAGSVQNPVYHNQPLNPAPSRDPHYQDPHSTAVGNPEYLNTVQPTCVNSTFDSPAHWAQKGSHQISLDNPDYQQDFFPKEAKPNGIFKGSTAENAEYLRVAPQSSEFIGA

Ephrin type-B receptor 3 = target: T1, Ephrin type-B receptor 3 (Homo sapiens, UniProt P54753); experiment: Inhibition of EphB3
T1 sequence (P54753 whole entry): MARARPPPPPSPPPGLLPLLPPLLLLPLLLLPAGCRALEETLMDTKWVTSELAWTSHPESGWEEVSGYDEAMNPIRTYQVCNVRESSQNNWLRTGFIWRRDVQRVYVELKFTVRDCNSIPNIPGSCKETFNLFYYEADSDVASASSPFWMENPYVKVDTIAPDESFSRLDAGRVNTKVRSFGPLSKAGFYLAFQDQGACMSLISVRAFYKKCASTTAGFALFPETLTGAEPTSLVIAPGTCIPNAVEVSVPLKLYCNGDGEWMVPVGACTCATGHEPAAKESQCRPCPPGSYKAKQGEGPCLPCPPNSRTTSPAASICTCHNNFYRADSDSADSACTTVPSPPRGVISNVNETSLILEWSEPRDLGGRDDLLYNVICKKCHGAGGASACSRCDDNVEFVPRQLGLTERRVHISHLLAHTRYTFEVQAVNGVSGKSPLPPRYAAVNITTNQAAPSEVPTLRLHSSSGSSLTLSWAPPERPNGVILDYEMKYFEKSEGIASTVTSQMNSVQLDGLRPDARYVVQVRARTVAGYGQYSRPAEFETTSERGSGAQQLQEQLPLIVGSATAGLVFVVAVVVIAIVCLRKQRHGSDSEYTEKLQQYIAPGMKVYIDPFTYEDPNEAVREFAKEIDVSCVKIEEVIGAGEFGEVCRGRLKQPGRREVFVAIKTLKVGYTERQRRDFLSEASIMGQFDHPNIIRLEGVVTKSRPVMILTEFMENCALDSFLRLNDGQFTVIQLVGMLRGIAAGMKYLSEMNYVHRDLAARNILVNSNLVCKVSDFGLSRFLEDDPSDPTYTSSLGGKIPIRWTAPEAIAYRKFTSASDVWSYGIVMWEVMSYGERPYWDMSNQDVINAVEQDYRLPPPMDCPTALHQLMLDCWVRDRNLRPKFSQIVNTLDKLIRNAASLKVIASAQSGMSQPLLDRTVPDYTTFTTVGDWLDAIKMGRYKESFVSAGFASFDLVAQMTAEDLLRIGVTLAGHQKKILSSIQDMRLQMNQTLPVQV

[3] = target: Protein kinase C delta type (Homo sapiens, UniProt Q05655); experiment: Inhibition of PKCdelta by IMAP assay
Chain of Protein kinase C delta type (Q05655 whole entry): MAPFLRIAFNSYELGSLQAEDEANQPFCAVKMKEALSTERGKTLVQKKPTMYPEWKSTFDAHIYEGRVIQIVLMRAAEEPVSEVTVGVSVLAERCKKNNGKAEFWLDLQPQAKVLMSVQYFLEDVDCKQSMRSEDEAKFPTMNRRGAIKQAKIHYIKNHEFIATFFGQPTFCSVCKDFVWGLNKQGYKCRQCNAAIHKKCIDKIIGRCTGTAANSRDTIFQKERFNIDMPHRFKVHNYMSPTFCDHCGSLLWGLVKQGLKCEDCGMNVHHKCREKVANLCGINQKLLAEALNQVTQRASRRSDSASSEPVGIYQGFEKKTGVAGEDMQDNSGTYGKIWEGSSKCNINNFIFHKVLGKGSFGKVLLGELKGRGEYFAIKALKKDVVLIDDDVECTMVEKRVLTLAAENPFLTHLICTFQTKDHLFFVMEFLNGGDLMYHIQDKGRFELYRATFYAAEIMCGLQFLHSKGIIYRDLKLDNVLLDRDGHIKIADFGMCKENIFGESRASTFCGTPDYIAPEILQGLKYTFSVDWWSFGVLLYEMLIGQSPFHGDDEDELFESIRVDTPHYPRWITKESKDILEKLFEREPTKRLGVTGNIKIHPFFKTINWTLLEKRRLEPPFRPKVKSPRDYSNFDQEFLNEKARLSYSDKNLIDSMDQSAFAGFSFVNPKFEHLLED
Outline: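 IMAP fluorescence-polarization assay, in which phosphorylated fluorescent peptide substrates bind immobilized metal beads. Reactions ran at ATP three times Km.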

HUVEC = experiment: Antiangiogenic activity in HUVEC assessed as inhibition of VEGF-induced cell proliferation; conditions: Homo sapiens
[4] = Volume of distribution at steady state in athymic nude mouse at 10 mg/kg, iv; assay type: ADME, organism-based; design: dose 10 mg/kg, route intravenous; conditions: in vivo, read-out: Vdss
Outline: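 Athymic nude mice given single 10 mg/kg iv dose in 2% DMA, 10% PEG400, 88% of 40% HPBCD in water, 0.2 mL. Blood at 1, 5, 15, 30 min and 1, 2, 4, 8, 16, 24 h; EDTA plasma, LC-MS/MS. Composite Vdss by non-compartmental analysis.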

[5] = Oral bioavailability in athymic nude mouse at 50 mg/kg; assay type: ADME, organism-based; conditions: in vivo
Outline: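 Athymic nude mice received one dose, either iv 10 mg/kg in 2% DMA/10% PEG400/88% of 40% HPBCD in water, or po 50 mg/kg in 2% Klucel LF/0.1% Tween 80. Retro-orbital or terminal cardiac blood was drawn from 1 min (iv) or 5 min (po) to 24 h into EDTA. Plasma was analysed by LC-MS/MS. Composite parameters were obtained by non-compartmental analysis, with AUC extrapolated to infinity.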

[6] = AUC in Wistar rat at 50 mg/kg, po; assay type: ADME, organism-based; design: dose 50 mg/kg, route oral; conditions: plasma
Outline: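 Wistar rats received one dose, either iv 5 mg/kg via femoral arterial catheter (2% DMA/10% PEG400/88% of 40% HPBCD) or po 50 mg/kg (2% Klucel LF/0.1% Tween 80). Blood came from an implanted jugular catheter, up to 24 h (iv) or 48 h (po), into EDTA. Plasma LC-MS/MS; individual non-compartmental parameters were averaged.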

[7] = Tmax in Wistar rat at 50 mg/kg, po; assay type: ADME, organism-based; design: dose 50 mg/kg, route oral; conditions: in vivo
Outline: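 Wistar rats, single oral dose 50 mg/kg as suspension in 2% Klucel LF, 0.1% Tween 80 in water, 5 mL/kg. Jugular catheter blood at 5, 15, 30 min and 1, 3, 6, 12, 24, 48 h; EDTA plasma, LC-MS/MS. Tmax taken from concentration–time profiles; individual-animal parameters averaged.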

Mus musculus [8] = experiment: Dose normalized AUC in C57/BL6 mouse at 50 mg/kg, po bid for 5 days; assay type: ADME, organism-based; design: dose 50 mg/kg, route oral; conditions: in vivo, 120 h
Outline: (§1)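 Female C57/BL6 mice were dosed orally twice daily for 5 days with a suspension in 2% Klucel LF/0.1% Tween 80 in water. Six mice per dose were split into two subgroups of three, each sampled at alternate time points. Retro-orbital blood was taken at 0, 1, 4 and 8 h post-dose into EDTA, and plasma was analysed by LC-MS/MS. Parameters come from mean concentrations; AUC0–8h by linear trapezoidal rule; Cmax and Tmax as observed.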

[9] = Cmax in C57/BL6 mouse at 100 mg/kg, po bid for 5 days; assay type: ADME, organism-based; design: dose 100 mg/kg, route oral; conditions: in vivo; outline: as §1
[10] = AUC in […] mouse at 100 mg/kg, po; assay type: ADME, organism-based; design: dose 100 mg/kg, route oral; conditions: plasma
Outline: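 A separate group of female mice received one 100 mg/kg oral dose. Median PK parameters were calculated for that cohort.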

Mus musculus [11] = experiment: Antiangiogenic activity in C57/BL6 mouse cornea assessed as inhibition of VEGF-induced angiogenesis at 25 mg/kg, po bid for 7 days by corneal pocket assay relative to control; assay type: functional; conditions: 168 h
Outline: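 VEGF-impregnated pellets were implanted in corneas of female C57/BL6 mice aged 5–7 weeks. Oral twice-daily dosing started the same day and ran 7 days. The area of vascularization was then quantitated relative to animals given vehicle (2% Klucel LF, 0.1% Tween 80 in water).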

Mus musculus [12] = experiment: Antiangiogenic activity in C57/BL6 mouse cornea assessed as inhibition of bFGF-induced angiogenesis at 25 mg/kg, po bid for 5 days by corneal pocket assay relative to control; assay type: functional; conditions: 120 h
Outline: (§2)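 bFGF-impregnated pellets were implanted in corneas of female C57/BL6 mice aged 5–7 weeks. Oral dosing twice daily began the same day for 5 days. The neovascularized area was quantitated against vehicle-treated animals (2% Klucel LF, 0.1% Tween 80 in water).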

Mus musculus [13] = experiment: Antiangiogenic activity in C57/BL6 mouse cornea assessed as inhibition of bFGF-induced angiogenesis at 50 mg/kg, po bid for 5 days by corneal pocket assay relative to control; assay type: functional; conditions: 120 h; outline: as §2
Mus musculus [14] = experiment: Antiangiogenic activity in C57/BL6 mouse cornea assessed as inhibition of bFGF-induced angiogenesis at 100 mg/kg, po bid for 5 days by corneal pocket assay relative to control; assay type: functional; conditions: 120 h; outline: as §2

## COc1ccc(N2Cc3cnc(Nc4ccccc4)nc3N([C@@H]3CC[C@@H](O)C3)C2=O)cc1 (racemic)
[1]
  IC50: 29 nM
[2]
  IC50: 310 nM
Ephrin type-B receptor 3
  IC50: 1090 nM
[3]
  IC50: > 125000 nM
HUVEC
  IC50: 68 nM
[4]
  Vd: 1.9 L/kg
[5]
  bioavailability: 93%
[6]
  AUC: 26500 ng·h/mL
[7]
  Tmax: 5.3 h
Mus musculus [8]
  AUC/dose: 1510 ng·h/mL/mg/kg
[9]
  Cmax: 47700 ng/mL
[10]
  AUC: 146000 ng·h/mL
Mus musculus [11]
  inhibition in vivo at 25 mg/kg: 81%
Mus musculus [12]
  inhibition in vivo at 25 mg/kg: 72%
Mus musculus [13]
  inhibition in vivo at 50 mg/kg: 80%
Mus musculus [14]
  inhibition in vivo at 100 mg/kg: 97%
